B1: Osa-1-4 twister ribozyme (parent)
chain: CCGCCUAACACUGCCAAUGCCGGUCCCAAGCCCGGAUAAAAGUGGAGGGGGCGG

This data set covers variants of B1. Briefly: self-cleavage, relative activity (ratio to wild type); higher = more cleavage; co-transcriptional. The method, boiled down:
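A DNA template was synthesised for a 54-nucleotide twister ribozyme from Oryza sativa, with 97 % wild-type base and 1 % of each other base at each of the 48 positions downstream of the cleavage site. The ribozyme cleaved itself co-transcriptionally during 2 h of in vitro transcription at 37 °C. Reverse transcription with a template-switching oligonucleotide, PCR amplification and deep sequencing followed, and cleavage status came from reads with or without upstream sequence. Relative activity is the fraction cleaved normalised to wild type.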
For the variant CCGCCUAACACUGCCAAUGCCGGUCCCAAGCCCGGCUAAAAGCGGAGGGGGCGG, the self-cleavage was found to be 0.13.
Turning to CCGCCUAACACUGCCAAUGCCGGUCCCAAGCCCGGCUAAAAGGGGAGGGGGCGG, the self-cleavage is 0.11.
As for CCGCCUAACACUGCCAAUGCCGGUCCCAAGCCCGGCUAAAAGAGGAGGGGGCGG, the self-cleavage is 0.15.
Consider CCGCCUAACACUGCCAAUGCCGGUCCCAAGCCCGGCUAAAAGUGGAGGGGGCUG, for which the self-cleavage is 0.13.
For the variant CCGCCUAACACUGCCAAUGCCGGUCCCAAGCCCGGCUAAAAGUGGAGGGGGCCG, the self-cleavage came to 0.06.
For CCGCCUAACACUGCCAAUGCCGGUCCCAAGCCCGGCUAAAAGUGGAGGGGGCAG, the self-cleavage is 0.19.
In the case of CCGCCUAACACUGCCAAUGCCGGUCCCAAGCCCGGGUGAAAGUGGAGGGGGCGG, the self-cleavage turned out to be 0.99.
To CCGCCUAACACUGCCAAUGCCGGUCCCAAGCCCGGGUUAAAGUGGAGGGGGCGG belongs 1.01; to CCGCCUAACACUGCCAAUGCCGGUCCCAAGCCCGGGUCAAAGUGGAGGGGGCGG, 1.07.
Consider CCGCCUAACACUGCCAAUGCCGGUCCCAAGCCCGGCUAAAAGUGGAUGGGGCGG, for which the self-cleavage was 0.07.
Take CCGCCUAACACUGCCAAUGCCGGUCCCAAGCCCGGCUAAAAGUGGAAGGGGCGG: the self-cleavage was determined as 0.07.
With CCGCCUAACACUGCCAAUGCCGGUCCCAAGCCCGGCUAAAAGUGGACGGGGCGG, the self-cleavage worked out at 0.06.
With CCGCCUAACACUGCCAAUGCCGGUCCCAAGCCCGCCUAAAAGUGGAGGGGGCGG the figure was 0.75; with CCGCCUAACACUGCCAAUGCCGGUCCCAAGCCCGUCUAAAAGUGGAGGGGGCGG, 0.95; with CCGCCUAACACUGCCAAUGCCGGUCCCAAGCCCGACUAAAAGUGGAGGGGGCGG, 0.94.
To CCGCCUAACACUGGCAAUGCCGGUCCCAAGCCCGGGUAAAAGUGGAGGGGGCGG belongs 0.37.
With CCGCCUAACACUGUCAAUGCCGGUCCCAAGCCCGGGUAAAAGUGGAGGGGGCGG the figure was 0.88; with CCGCCUAACACUGACAAUGCCGGUCCCAAGCCCGGGUAAAAGUGGAGGGGGCGG, 0.19.
Turning to CCGCCUAAAACUGCCAAUGCCGGUCCCAAGCCCGGGUAAAAGUGGAGGGGGCGG, the self-cleavage amounted to 0.53.
Turning to CCGCCUAAGACUGCCAAUGCCGGUCCCAAGCCCGGGUAAAAGUGGAGGGGGCGG, the self-cleavage was determined as 0.89.
On to CCGCCUAAUACUGCCAAUGCCGGUCCCAAGCCCGGGUAAAAGUGGAGGGGGCGG, for which the self-cleavage amounted to 0.77.
In the case of CCGCCUAACACUGCCAAUGCCGGUCCCAAGCCCGGCUAAAAGUGGAGGAGGCGG, the self-cleavage stood at 0.06.
To CCGCCUAACACUGCCAAUGCCGGUCCCAAGCCCGGCUAAAAGUGGAGGUGGCGG belongs 0.06; to CCGCCUAACACUGCCAAUGCCGGUCCCAAGCCCGGCUAAAAGUGGAGGCGGCGG, 0.06; to CCGCCUAACACUGCCAAUGCCGGUCCCAAGCCCGGCUAAAAUUGGAGGGGGCGG, 0.04.
Take CCGCCUAACACUGCCAAUGCCGGUCCCAAGCCCGGCUAAAAAUGGAGGGGGCGG: the self-cleavage came to 0.1.
With CCGCCUAACACUGCCAAUGCCGGUCCCAAGCCCGGCUAAAACUGGAGGGGGCGG the figure was 0.08; with CCGCCUAACACUGCCAAUGCCCGUCCCAAGCCCGGCUAAAAGUGGAGGGGGCGG, 0.08.
With CCGCCUAACACUGCCAAUGCCAGUCCCAAGCCCGGCUAAAAGUGGAGGGGGCGG, the self-cleavage turned out to be 0.6.
With CCGCCUAACACUGCCAAUGCCUGUCCCAAGCCCGGCUAAAAGUGGAGGGGGCGG the figure was 0.35; with CCGCCUAACACUGCCAAUGCCGGUCCCAAGCCCGGCUAAAAGUGGAGGGGGCGC, 0.19; with CCGCCUAACACUGCCAAUGCCGGUCCCAAGCCCGGCUAAAAGUGGAGGGGGCGU, 0.55.
To CCGCCUAACACUGCCAAUGCCGGUCCCAAGCCCGGCUAAAAGUGGAGGGGGCGA belongs 0.27.
Take CCGCCUAACACUGCCAAUGCCGGUCCCAAGCCCGGCCAAAAGUGGAGGGGGCGG: the self-cleavage is 0.98.
With CCGCCUAACACUGCCAAUGCCGGUCCCAAGCCCGGCAAAAAGUGGAGGGGGCGG the figure was 0.53; with CCGCCUAACACUGCCAAUGCCGGUCCCAAGCCCGGCGAAAAGUGGAGGGGGCGG, 0.93.
Take CCGCCUAACACUGCCAAUGCCGCUCCCAAGCCCGGCUAAAAGUGGAGGGGGCGG: the self-cleavage amounted to 0.03.
To CCGCCUAACACUGCCAAUGCCGAUCCCAAGCCCGGCUAAAAGUGGAGGGGGCGG belongs 0.09; to CCGCCUAACACUGCCAAUGCCGUUCCCAAGCCCGGCUAAAAGUGGAGGGGGCGG, 0.05; to CCGCCUAACACUGCCAAUGCCGGUCCCAAGCCCGGCUAAAAGUCGAGGGGGCGG, 0.58.
To CCGCCUAACACUGCCAAUGCCGGUCCCAAGCCCGGCUAAAAGUUGAGGGGGCGG belongs 0.37; to CCGCCUAACACUGCCAAUGCCGGUCCCAAGCCCGGCUAAAAGUAGAGGGGGCGG, 0.16.
In the case of CCGCCUAACACAGCCAAUGCCGGUCCCAAGCCCGGCUAAAAGUGGAGGGGGCGG, the self-cleavage was 0.13.
To CCGCCUAACACCGCCAAUGCCGGUCCCAAGCCCGGCUAAAAGUGGAGGGGGCGG belongs 0.08; to CCGCCUAACACGGCCAAUGCCGGUCCCAAGCCCGGCUAAAAGUGGAGGGGGCGG, 0.13.
In the case of CCGCCUAACACUGCCAAUGCCGGUCCCAAGCCCGGCUAAAAGUGGAGCGGGCGG, the self-cleavage came out at 0.05.
In the case of CCGCCUAACACUGCCAAUGCCGGUCCCAAGCCCGGCUAAAAGUGGAGAGGGCGG, the self-cleavage was determined as 0.05.
With CCGCCUAACACUGCCAAUGCCGGUCCCAAGCCCGGCUAAAAGUGGAGUGGGCGG the figure was 0.04; with CCGCCUGACACUGCCAAUGCCGGUCCCAAGCCCGGGUAAAAGUGGAGGGGGCGG, 0.5; with CCGCCUUACACUGCCAAUGCCGGUCCCAAGCCCGGGUAAAAGUGGAGGGGGCGG, 0.1.
To CCGCCUCACACUGCCAAUGCCGGUCCCAAGCCCGGGUAAAAGUGGAGGGGGCGG belongs 0.05.
As for CCGCCUAACACUGCAAAUGCCGGUCCCAAGCCCGGGUAAAAGUGGAGGGGGCGG, the self-cleavage stood at 0.85.
To CCGCCUAACACUGCUAAUGCCGGUCCCAAGCCCGGGUAAAAGUGGAGGGGGCGG belongs 0.89.
Turning to CCGCCUAACACUGCGAAUGCCGGUCCCAAGCCCGGGUAAAAGUGGAGGGGGCGG, the self-cleavage worked out at 0.84.
With CCGCCUAACACUGCCAAUGCCGGUCCCAAGCCCGGGUAACAGUGGAGGGGGCGG the figure was 0.1; with CCGCCUAACACUGCCAAUGCCGGUCCCAAGCCCGGGUAAGAGUGGAGGGGGCGG, 0.95.
Turning to CCGCCUAACACUGCCAAUGCCGGUCCCAAGCCCGGGUAAUAGUGGAGGGGGCGG, the self-cleavage came out at 0.96.
For the variant CCGCCUAACAUUGCCAAUGCCGGUCCCAAGCCCGGGUAAAAGUGGAGGGGGCGG, the self-cleavage came out at 0.93.
To CCGCCUAACAGUGCCAAUGCCGGUCCCAAGCCCGGGUAAAAGUGGAGGGGGCGG belongs 0.73.
To CCGCCUAACAAUGCCAAUGCCGGUCCCAAGCCCGGGUAAAAGUGGAGGGGGCGG belongs 0.85.
With CCGCCUAACACUGCCAAUGCCGGUCCCAAGCCCGGCUAAAAGUGGAGGGGACGG the figure was 0.28.
As for CCGCCUAACACUGCCAAUGCCGGUCCCAAGCCCGGCUAAAAGUGGAGGGGCCGG, the self-cleavage is 0.07.
To CCGCCUAACACUGCCAAUGCCGGUCCCAAGCCCGGCUAAAAGUGGAGGGGUCGG belongs 0.11; to CCGCCUAACACUGCCAAUGCCGGGCCCAAGCCCGGCUAAAAGUGGAGGGGGCGG, 0.03.
To CCGCCUAACACUGCCAAUGCCGGCCCCAAGCCCGGCUAAAAGUGGAGGGGGCGG belongs 0.07; to CCGCCUAACACUGCCAAUGCCGGACCCAAGCCCGGCUAAAAGUGGAGGGGGCGG, 0.06.
Turning to CCGCCUAACACUGCCAAUGCCGGUCCCAAGCCCGGGUAAAUGUGGAGGGGGCGG, the self-cleavage turned out to be 0.99.
In the case of CCGCCUAACACUGCCAAUGCCGGUCCCAAGCCCGGGUAAAGGUGGAGGGGGCGG, the self-cleavage was 0.89.
In the case of CCGCCUAACACUGCCAAUGCCGGUCCCAAGCCCGGGUAAACGUGGAGGGGGCGG, the self-cleavage amounted to 0.97.
For CCGCCUAUCACUGCCAAUGCCGGUCCCAAGCCCGGGUAAAAGUGGAGGGGGCGG, the self-cleavage was found to be 0.53.
In the case of CCGCCUAGCACUGCCAAUGCCGGUCCCAAGCCCGGGUAAAAGUGGAGGGGGCGG, the self-cleavage stood at 0.66.
With CCGCCUACCACUGCCAAUGCCGGUCCCAAGCCCGGGUAAAAGUGGAGGGGGCGG the figure was 0.1.
With CCGCCUAACACUGCCAAUGCCGGUCCCAAGCCCGGGUAUAAGUGGAGGGGGCGG the figure was 0.97.
With CCGCCUAACACUGCCAAUGCCGGUCCCAAGCCCGGGUACAAGUGGAGGGGGCGG the figure was 1.05.
Turning to CCGCCUAACACUGCCAAUGCCGGUCCCAAGCCCGGGUAGAAGUGGAGGGGGCGG, the self-cleavage amounted to 1.01.
With CCGCCUAACACUGCCAAUGCCGGUCCCAAGCCCGGCUAAAAGUGCAGGGGGCGG the figure was 0.04; with CCGCCUAACACUGCCAAUGCCGGUCCCAAGCCCGGCUAAAAGUGUAGGGGGCGG, 0.05; with CCGCCUAACACUGCCAAUGCCGGUCCCAAGCCCGGCUAAAAGUGAAGGGGGCGG, 0.07.
To CCGCCUAACACUGCCAAUGCCGGUCCCAAGCCCGGGUAAAAGUGGGGGGGGCGG belongs 0.11.
To CCGCCUAACACUGCCAAUGCCGGUCCCAAGCCCGGGUAAAAGUGGUGGGGGCGG belongs 0.1.
For the variant CCGCCUAACACUGCCAAUGCCGGUCCCAAGCCCGGGUAAAAGUGGCGGGGGCGG, the self-cleavage came out at 0.08.
On to CCGCCUAACACUGCCAAUGCCGGUCCCAAGCCCGGCUAAAAGUGGAGGGCGCGG, for which the self-cleavage is 0.22.
With CCGCCUAACACUGCCAAUGCCGGUCCCAAGCCCGGCUAAAAGUGGAGGGUGCGG, the self-cleavage was determined as 0.37.
Take CCGCCUAACACUGCCAAUGCCGGUCCCAAGCCCGGCUAAAAGUGGAGGGAGCGG: the self-cleavage is 0.77.
On to CCGCCUAACACUGCCAAGGCCGGUCCCAAGCCCGGCUAAAAGUGGAGGGGGCGG, for which the self-cleavage is 0.87.
For CCGCCUAACACUGCCAACGCCGGUCCCAAGCCCGGCUAAAAGUGGAGGGGGCGG, the self-cleavage was determined as 0.67.
To CCGCCUAACACUGCCAAAGCCGGUCCCAAGCCCGGCUAAAAGUGGAGGGGGCGG belongs 0.55; to CCGCCUAACACUGCCAAUGCCGGUCCCAAACCCGGCUAAAAGUGGAGGGGGCGG, 0.02; to CCGCCUAACACUGCCAAUGCCGGUCCCAAUCCCGGCUAAAAGUGGAGGGGGCGG, 0.03.
With CCGCCUAACACUGCCAAUGCCGGUCCCAACCCCGGCUAAAAGUGGAGGGGGCGG the figure was 0.05; with CCGCCUAACACUGCCAAUGCCGGUCCCAAGCCCGGGUAAAAGUGGAGGGGGCGG, 1.03.
Regarding CCGCCUAACACUGCCAAUGCCGGUCCCAAGCCCUGCUAAAAGUGGAGGGGGCGG, the self-cleavage came to 0.75.
To CCGCCUAACACUGCCAAUGCCGGUCCCAAGCCCAGCUAAAAGUGGAGGGGGCGG belongs 0.88; to CCGCCUAACACUGCCAAUGCCGGUCCCAAGCCCCGCUAAAAGUGGAGGGGGCGG, 0.39.
As to CCGCCUAACACUGCCAAUGUCGGUCCCAAGCCCGGGUAAAAGUGGAGGGGGCGG, the self-cleavage is 0.99.
With CCGCCUAACACUGCCAAUGACGGUCCCAAGCCCGGGUAAAAGUGGAGGGGGCGG the figure was 0.87.
To CCGCCUAACACUGCCAAUGGCGGUCCCAAGCCCGGGUAAAAGUGGAGGGGGCGG belongs 0.12.

The record behind these values is the RNAGym collection of RNA variant scans (doi:10.1002/anie.201605470).
